Screening results as filed in PubChem BioAssay.
5HT1E antag: 5-HT1E (human) receptor antagonism. P28566. CHO 5-HT1E Ga15 NFAT-bla reporter, FRET, antagonist. inhibition, % at 6 µM. 65,000 tested, 0.99% active. AID 571;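 active = inhibition above a set limit, the mean inhibition across every tested compound plus 3 SD, cut at about 29% in these data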;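 also: signal is the 460 over 535 nm emission ratio of beta-lactamase substrate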
SK-BR-3 tox 24h: SK-BR-3 proliferation inhibitors; viability, % at 10 µM; SK-BR-3 viability, CellTiter-Glo ATP luminescence, 24 h; active compounds read low; 41,000 tested, 0.47% active;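 active = viability at or below the median of all test compounds minus 3 SD, in both replicates if run twice, cut at about 45% in these data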
HEK293 NFkB inh: inhibitors of the PMA/ionomycin-induced NF-kB reporter in HEK293 cells | HEK-293 NF-kB luciferase reporter, luminescence | inhibition, % at 3 µM | 62,000 tested, 0.21% active;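 active = inhibition above the mean of all tested compounds plus 3 SD, cut at about 40% in these data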
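Signal: luciferase luminescence; Material: HEK-293 cells with stable firefly luciferase reporter driven by four HIV NF-kB elements; Probe or stimulus: PMA with ionomycin; Replication: tested once; Times: 1 h compound pretreatment, then 16 h stimulation at 37 °C, 5% CO2; Benchmarks: DMSO and 10 µM reference inhibitor; Evaluation: per-plate % inhibition versus controls.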
HTR1A agonist: agonists of human 5-HT1a serotonin receptor; CHO 5-HT1a Ga15 NFAT-bla reporter, FRET ratio; 0% basal, 100% maximal reference agonist; 65,000 tested, 0.56% active; activation, % at 10 µM; P08908;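 active = activation above the screen-wide mean activation plus 3 SD, cut at about 19% in these data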
Target sequence (P08908 whole entry, looked up): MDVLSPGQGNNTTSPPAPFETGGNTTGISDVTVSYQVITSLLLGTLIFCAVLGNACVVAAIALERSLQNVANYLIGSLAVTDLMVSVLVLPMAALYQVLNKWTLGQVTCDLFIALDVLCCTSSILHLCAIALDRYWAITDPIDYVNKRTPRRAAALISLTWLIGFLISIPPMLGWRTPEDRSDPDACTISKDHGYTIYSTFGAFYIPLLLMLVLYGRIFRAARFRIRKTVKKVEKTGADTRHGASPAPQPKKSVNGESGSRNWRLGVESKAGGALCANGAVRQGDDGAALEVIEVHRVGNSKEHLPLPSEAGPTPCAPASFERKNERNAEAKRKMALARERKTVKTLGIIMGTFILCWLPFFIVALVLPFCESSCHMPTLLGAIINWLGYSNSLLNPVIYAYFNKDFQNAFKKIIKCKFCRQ
HTR1E agonist: agonists of human 5-HT1E serotonin receptor | activation, % at 6 µM | 65,000 tested, 0.69% active | CHO 5-HT1E Ga15 NFAT-bla reporter, FRET; 0% DMSO wells, 100% control agonist wells | AID 574;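 active = activation above a set limit, the screen-wide mean activation plus 3 SD, cut at about 8.5% in these data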
5-HT1A blocker: 5-HT1a (human) receptor antagonism; P08908; CHO 5-HT1a Ga15 NFAT-bla reporter, antagonist mode; 62,000 tested, 0.68% active; AID 612; inhibition, % at 10 µM;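 active = inhibition above the mean of all tested compounds plus 3 SD, cut at about 43% in these data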;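 also: receptor stimulated by 5-CT agonist at 100 nM near EC80; beta-lactamase reporter measured by ratiometric fluorescence of a cleavable substrate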
Of the large screens only hits and unclear results are named; the others gave an inactive call. In the library only some 2.9% were active in any assay of this set; here they are far more common.

Cn1c(=O)n(CCc2ccccc2)c(=O)c2c1nc1n2CCCN1c1ccc(F)cc1	none
CC1=CCC2C(=O)N(c3ccc(C)c(Br)c3)C(=O)C2C1 (stereo not drawn)	HTR1E agonist 13.1 (no result: SK-BR-3 tox 24h)
O=c1[nH]c(C2CCCN(S(=O)(=O)c3ccccc3)C2)nc2c1nnn2Cc1ccccc1 (stereo not drawn)	none (no result: SK-BR-3 tox 24h)
CC1=CCC2C(=O)N(c3ccc(Br)cc3C)C(=O)C2C1 (stereo not drawn)	none
Cc1cccc(N2CC34C=CC(O3)C(C(=O)O)C4C2=O)c1 (stereo not drawn)	none
Cc1c(-c2ccccc2)nc(N)c(C#N)c1-c1ccco1	5HT1E antag 31
N#Cc1nc(-c2ccccc2)oc1NCCN1CCCCC1	none
CNC(=O)C1CCCN1S(=O)(=O)c1ccc(OC)cc1 (stereo not drawn)	none
C1=C(CCNC2=NCCCCC2)CCCC1	none (no result: SK-BR-3 tox 24h)
Cc1ccc(-c2nn(C)c(=O)c3ccccc23)cc1S(=O)(=O)N1CCOCC1	none (no result: SK-BR-3 tox 24h)
COc1ccccc1NC(=O)Nc1nnc(C(C)C)s1	5HT1E antag 29 (no result: HEK293 NFkB inh, 5-HT1A blocker)
COCCn1c(=O)[nH]c2cc(C(=O)NCCCN3CCN(c4ccc(F)cc4)CC3)ccc2c1=O	none
Cc1ccc(-c2nn(C)c(=O)c3ccccc23)cc1S(=O)(=O)N1CCCC1	5HT1E antag 36 (no result: SK-BR-3 tox 24h)
N#Cc1c(-c2ccccc2)cc(C2CC2)nc1N	5HT1E antag 33
COc1ccccc1NS(=O)(=O)c1ccc(OC)c(OC)c1	SK-BR-3 tox 24h 28.6
Fc1ccc(CNc2ncnc3c2cnn3-c2ccccc2)cc1	none
Cc1ccc(CNC(=O)C2c3ccccc3C(=O)N3CCc4ccccc4C23)o1 (stereo not drawn)	none
CCOc1ccccc1NC(=O)Cn1nnc(C(=O)Nc2ccc(C)cc2)c1N	none (no result: SK-BR-3 tox 24h)
c1ccc(CNc2ncnc3c2cnn3-c2ccccc2)cc1	5HT1E antag 29
O=C1CCC(C(=O)NC2(C(=O)NC3CCCCC3)CCCCC2)N1 (stereo not drawn)	SK-BR-3 tox 24h 28
N#Cc1c(-c2ccco2)cc(-c2ccccn2)nc1N	none
CCC1Oc2ccccc2N(CC(=O)Nc2ccc3c(c2)OCCO3)C1=O (stereo not drawn)	none
CCc1ccc(S(=O)(=O)NCc2cn3ccsc3n2)s1	HTR1E agonist 22.2 (no result: SK-BR-3 tox 24h)
COCCCn1c(=N)c(C(=O)NCC2CCCO2)cc2c(=O)n3ccccc3nc21 (stereo not drawn)	HTR1A agonist 21 (no result: SK-BR-3 tox 24h)
CCOC(=O)C1CCN(C(=O)c2cc3c(-c4ccc(OC)c(OC)c4)nn(C)c3s2)CC1	5HT1E antag 36 (no result: SK-BR-3 tox 24h)
CC1(C)CC(=O)C(C=NCCN2CCOCC2)=C(O)C1	none (no result: SK-BR-3 tox 24h)
COCCCNC(=O)CS(=O)Cc1nc(-c2cccc(OC)c2)oc1C (stereo not drawn)	HTR1E agonist 8.9 (no result: SK-BR-3 tox 24h)
CCc1nnc(NC(=O)Nc2ccccc2OC)s1	none (no result: SK-BR-3 tox 24h)
COCCn1c(=O)[nH]c2cc(C(=O)NCCN3CCN(c4ccccc4F)CC3)ccc2c1=O	5-HT1A blocker 51.6
Clc1cccc(N2CCN(CCNc3nc4ccccc4n4cnnc34)CC2)c1	HTR1E agonist 8.9 (no result: SK-BR-3 tox 24h)
C=CCNC(=O)C1CCCN(S(C)(=O)=O)C1 (stereo not drawn)	HTR1E agonist 14 (no result: SK-BR-3 tox 24h)
Cc1cc(CCN2CCC(=O)NC2=O)ccc1OC(C)C	none
Cn1nnc(NC(=O)COc2ccc(C3CCCCC3)cc2)n1	none
CCOc1ccc(Nc2cc(C)nc(-n3nc(C)cc3C)n2)cc1	5HT1E antag 80, 5-HT1A blocker 52
O=S1(=O)Nc2c(ccc3cccnc23)-c2ccccc21	5HT1E antag 61.0, 5-HT1A blocker 73.5
CCOc1ccc(S(=O)(=O)N2CCN(c3ccccc3)CC2)c2cccnc12	SK-BR-3 tox 24h 42
CCOC(=O)c1cc2c(ccn2C)n1Cc1ccccc1C	5-HT1A blocker 44
Cc1ccc2[nH]c(-c3ccccc3)cc(=O)c2c1	5HT1E antag 70.0 (no result: SK-BR-3 tox 24h)
COc1ccc(-c2cnc(N)nc2-c2ccc(OC)cc2O)cc1	none
OC(CN1CCN(c2cccc(C(F)(F)F)c2)CC1)c1c[nH]c2ccccc12 (stereo not drawn)	HTR1A agonist 54.7
Cc1cccc(-c2nc(C#N)c(NC3CCCCC3)o2)c1	5HT1E antag 55.0 (no result: HEK293 NFkB inh, 5-HT1A blocker)
COc1cc(SC)ccc1C(=O)Nc1ccc2c(c1)CCN2S(C)(=O)=O	none
Cc1cccc(-c2nc(CS(=O)CC(=O)NC3CCCC3)c(C)o2)c1 (stereo not drawn)	HTR1A agonist 36.8 (no result: SK-BR-3 tox 24h)
CN(C)C=Nc1ncc2c([nH]c3ccccc32)c1C#N	none
COc1cc(C)c(Cl)cc1S(=O)(=O)NCC1CCCO1 (stereo not drawn)	none
C=CCNC(=O)C1CCN(S(=O)(=O)CC)CC1	none
COc1ccc(CNC(=O)C2CC(c3ccc(F)cc3)=NO2)cc1 (stereo not drawn)	none (no result: SK-BR-3 tox 24h)
N=c1c(C(=O)NCc2ccc(F)cc2)cc2c(=O)n3ccccc3nc2n1CC1CCCO1 (stereo not drawn)	HTR1A agonist 30, HTR1E agonist 9.1
Cc1cccc2cc(C#N)c(N3CCN(C)CC3)nc12	HTR1E agonist 23
CCOc1ccccc1NC(=O)Cn1nnc(C(=O)NCc2ccco2)c1N	5HT1E antag 73, HEK293 NFkB inh 42 (no result: SK-BR-3 tox 24h)
CCOC(=O)c1ccc(NC(=O)Cn2nnc(-c3ccccc3C)n2)cc1	none
CCC(C(=O)Nc1cnccn1)c1ccccc1 (stereo not drawn)	HTR1E agonist 18
Cc1cccc(NC(=O)C2CCN(c3nc(C)cc(C)n3)CC2)c1	none
Cc1c(NC(=O)C(C)N2CC(C)OC(C)C2)c(=O)n(-c2ccccc2)n1C (stereo not drawn)	none (no result: SK-BR-3 tox 24h)
CCOC(=O)c1c(-c2ccc(C)o2)csc1NC(=O)CSc1nnc(C)s1	5-HT1A blocker 55.6 (no result: SK-BR-3 tox 24h)
CCOC(=O)/C(C(C)=O)=C1\OC(=O)c2ccccc21	none
CCOC(=O)c1ccc(NC2OC(=O)c3ccccc32)cc1 (stereo not drawn)	none
Cc1cccc(-n2ncc3c(NCc4ccco4)ncnc32)c1	5HT1E antag 33 (no result: HEK293 NFkB inh, 5-HT1A blocker)
COc1ccc(-c2csc(N(CC3CCCO3)C(=O)c3cccs3)n2)cc1 (stereo not drawn)	none
S=P(c1ccc(N2CCOCC2)cc1N1CCOCC1)(N1CCOCC1)N1CCOCC1	none (no result: SK-BR-3 tox 24h)
CCOC(=O)CN1CC23C=CC(O2)C(C(=O)Nc2ccc(C(C)=O)cc2)C3C1=O (stereo not drawn)	none (no result: SK-BR-3 tox 24h)
COC(=O)c1cnn2c(C)c(Cc3cccc(F)c3)c(C)nc12	5HT1E antag 29.9 (no result: SK-BR-3 tox 24h)
CCn1c(Oc2ccc(Oc3ncc(Cl)cc3Cl)cc2)nc2c1c(=O)n(C)c(=O)n2C	none
